Published values gathered from unrelated publications.
Each line is one published result; the experiments were not run side by side.
Target: Serine/threonine-protein kinase LATS1 (LATS1, Homo sapiens, UniProt O95835)
Sequence (O95835 1-1130, as in one of the studies): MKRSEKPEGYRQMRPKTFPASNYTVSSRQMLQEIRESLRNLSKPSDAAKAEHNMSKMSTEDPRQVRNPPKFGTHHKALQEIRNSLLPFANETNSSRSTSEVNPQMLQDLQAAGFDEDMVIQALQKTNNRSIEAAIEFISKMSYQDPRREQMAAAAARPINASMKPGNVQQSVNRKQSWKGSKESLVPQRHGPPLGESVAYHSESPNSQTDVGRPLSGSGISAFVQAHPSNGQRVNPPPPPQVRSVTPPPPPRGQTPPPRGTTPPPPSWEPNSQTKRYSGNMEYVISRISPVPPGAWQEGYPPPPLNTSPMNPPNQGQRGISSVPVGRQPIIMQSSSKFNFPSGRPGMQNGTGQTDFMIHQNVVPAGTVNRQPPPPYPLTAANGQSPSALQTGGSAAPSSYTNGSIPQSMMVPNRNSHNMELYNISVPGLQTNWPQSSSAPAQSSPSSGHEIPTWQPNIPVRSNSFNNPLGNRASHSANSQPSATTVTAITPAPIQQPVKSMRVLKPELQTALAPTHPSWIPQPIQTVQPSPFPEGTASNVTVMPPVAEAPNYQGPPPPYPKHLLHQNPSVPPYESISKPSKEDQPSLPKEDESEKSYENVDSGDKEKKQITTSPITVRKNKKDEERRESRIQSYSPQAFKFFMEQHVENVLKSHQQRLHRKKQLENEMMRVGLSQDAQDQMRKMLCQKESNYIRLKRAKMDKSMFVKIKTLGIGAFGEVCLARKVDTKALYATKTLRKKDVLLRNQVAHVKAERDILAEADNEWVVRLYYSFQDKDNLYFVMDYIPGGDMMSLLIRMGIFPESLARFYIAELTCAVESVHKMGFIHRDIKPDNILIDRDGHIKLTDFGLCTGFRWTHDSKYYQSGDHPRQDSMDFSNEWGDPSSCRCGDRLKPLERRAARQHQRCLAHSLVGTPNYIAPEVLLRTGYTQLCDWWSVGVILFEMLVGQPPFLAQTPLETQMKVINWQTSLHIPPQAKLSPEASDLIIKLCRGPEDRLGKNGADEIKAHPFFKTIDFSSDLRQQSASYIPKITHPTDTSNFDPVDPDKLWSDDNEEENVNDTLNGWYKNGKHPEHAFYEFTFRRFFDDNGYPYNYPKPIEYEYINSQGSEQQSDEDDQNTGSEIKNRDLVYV

CN(C)c1ncnc(-c2ccc3nc(Nc4cc(CN5CCN(C(=O)CC(F)(F)F)CC5)ccn4)[nH]c3c2)c1Cl
remaining binding (cell-free assay; competition with immobilised ligand; 1 µM): 95%

c1cncc(-c2cccc(Nc3nccc(NC4CCCCC4)n3)c2)c1
remaining binding (binding; competition with immobilised ligand; 10 µM): 19%

C[C@H]1CCN(c2nccc(-c3cnn4ncccc34)n2)C1
remaining binding (binding; 1 µM): 100%

Nc1ncc2c(n1)-c1c([nH]c3ccc(C#CC4CC4)cc13)CCCC2
remaining binding (binding; competition with immobilised ligand; 1 µM): 92%

O=C(O)c1cc(-c2ccc(C3CCNCC3)cc2)c2ccc(-c3ccc(C(F)(F)F)cc3)cc2c1
remaining binding (cell-free assay; competition with immobilised ligand; 1 µM): 88%

O=C(c1ccc(Nc2ncc(Cl)c(-c3cc4ccccc4s3)n2)cc1)N1CCC(N2CCCC2)CC1
remaining binding (binding; competition with immobilised ligand; 1 µM): 60%

N#Cc1ccc(Nc2ccc3[nH]c(=O)[nH]c3c2)c(Cl)c1
remaining binding (cell-free assay; competition with immobilised ligand; 1 µM): 76%

O=C(NCC1CCOCC1)c1n[nH]cc1NC(=O)c1c(F)cccc1F
remaining binding (binding; competition with immobilised ligand; 1 µM): 100%

CN(C)c1ncc(F)c(-c2cnn3ncccc23)n1
remaining binding (binding; 1 µM): 100%

O=C(NCCCC1CCCCC1)c1ccc(CNC(=O)c2cnn(-c3ccccc3)c2C(F)(F)F)cc1
remaining binding (cell-free assay; competition with immobilised ligand; 0.1 µM): 100%

COc1cnc(Nc2cccc(S(N)(=O)=O)c2)nc1N1CCN(c2ccccc2)C(=O)C1
remaining binding (binding; competition with immobilised ligand; 1 µM): 90%

N[C@H]1CCN(c2nccc(-c3cnn4ncccc34)n2)C1
remaining binding (binding; 1 µM): 100%

CCOCCn1cc(C(=O)Nc2ccc(-n3nc(-c4cccnc4)cc3C(F)(F)F)cn2)ccc1=O
remaining binding (cell-free assay; competition with immobilised ligand; 1 µM): 69%

COc1ccnn2ncc(-c3ccnc(N(C)C)n3)c12
remaining binding (binding; 1 µM): 100%

FC(F)(F)Oc1cccc(-c2cnc3ccc(-c4ccncc4)nn23)c1
remaining binding (cell-free assay; competition with immobilised ligand; 5 µM): 100%

O=C(c1ccc(Nc2nccc(-c3cc4ccccc4s3)n2)cc1)N1CCC(N2CCCC2)CC1
remaining binding (binding; competition with immobilised ligand; 1 µM): 93%

CN(CCCC(F)(F)F)c1nccc(-c2cnn3ncccc23)n1
remaining binding (binding; 1 µM): 78%

O=C(NCCCN1CCOCC1)c1ccc(Nc2ncc(Cl)c(-c3ccc(Cl)s3)n2)cc1
remaining binding (binding; competition with immobilised ligand; 1 µM): 42%

O=C(O)[C@@H]1[C@@H](Cn2nnc3ccccc3c2=O)CC[C@H]1C(=O)c1ccc(OCCC2CCOCC2)cc1
remaining binding (cell-free assay; competition with immobilised ligand; 1 µM): 90%

CN(C)c1nccc(-c2cnn3ncccc23)n1
remaining binding (binding; 1 µM): 100%

C=CC(=O)N1CCC(C(=O)NCC(=O)N2CCN(c3nc(-c4cnc(N)nc4C(F)F)nc(N4CCOCC4)n3)CC2)CC1
remaining binding (binding; competition with immobilised ligand; 1 µM): 100%
